Activity calls are given as the source filed them. The rule behind the calls is not given here.
How the values were obtained:
MDA-MB-231 = assay: Cytotoxicity against human MDA-MB-231 cells incubated for 72 hrs by CyQuant NF cell proliferation assay; type: functional, cell-based; conditions: MDA-MB-231, 72 h
Method in brief: (§1)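 Cells seeded at 4,000 per well and treated 20 h later with serially diluted compounds for 72 h at 37 °C, 5% CO2. Medium containing penicillin 100 U/mL and streptomycin 100 μg/mL. Medium then replaced with CyQuant NF dye-binding solution for 60 min at 37 °C and fluorescence read on a plate reader. Triplicates in two independent trials. IC50 reported. In the second trial, sample concentration was set by colorimetry against a standard curve.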

A549 = assay: Cytotoxicity against human A549 cells incubated for 72 hrs by CyQuant NF cell proliferation assay; type: functional, cell-based; conditions: A549, 72 h; method in brief: as §1
DU-145 = assay: Cytotoxicity against human DU145 cells incubated for 72 hrs by CyQuant NF cell proliferation assay; type: functional, cell-based; conditions: DU-145, 72 h; method in brief: as §1
[1] = target: Beta-secretase 1 (Homo sapiens) (UniProt P56817); assay: Inhibition of BACE1 (unknown origin) up to 30 uM
Beta-secretase 1 (Homo sapiens), sequence (P56817 whole entry): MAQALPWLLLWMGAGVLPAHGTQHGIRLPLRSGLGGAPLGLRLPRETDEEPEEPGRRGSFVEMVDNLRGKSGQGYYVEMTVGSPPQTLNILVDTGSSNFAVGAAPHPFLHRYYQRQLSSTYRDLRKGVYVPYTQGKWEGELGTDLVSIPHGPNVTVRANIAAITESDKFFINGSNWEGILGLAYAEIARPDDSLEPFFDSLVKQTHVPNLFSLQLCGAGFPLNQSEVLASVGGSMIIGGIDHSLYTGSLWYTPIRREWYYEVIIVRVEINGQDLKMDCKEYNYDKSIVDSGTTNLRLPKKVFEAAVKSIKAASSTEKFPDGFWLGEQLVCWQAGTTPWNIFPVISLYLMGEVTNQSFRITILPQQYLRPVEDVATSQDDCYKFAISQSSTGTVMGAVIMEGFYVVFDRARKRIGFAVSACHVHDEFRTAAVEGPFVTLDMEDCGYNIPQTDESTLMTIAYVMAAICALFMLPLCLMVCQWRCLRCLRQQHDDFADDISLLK

| Compound | IC50 (MDA-MB-231) | IC50 (A549) | IC50 (DU-145) | inhibition [1] |
| --- | --- | --- | --- | --- |
| COC(CC1OC(=O)CC(O)CCCC(=O)CC(C)c2coc(n2)-c2coc(n2)-c2coc(n2)/C=C/CC(OC)C1C)C(C)CCC(O)C(C)C(OC(C)=O)C(C)/C=C/N(C)C=O (stereo unspecified) | 580 to 760 nM | 600 to 680 nM | 760 to 850 nM |  |
| CO[C@H]1C/C=C/c2nc(co2)-c2nc(co2)-c2nc(co2)[C@@H](C)CC(=O)CCC[C@H](O)CC(=O)O[C@@H](C[C@H](OC)[C@@H](C)CCC(=O)[C@H](C)[C@H](OC(C)=O)[C@H](C)/C=C/N(C)C=O)[C@@H]1C | 230 to 250 nM | 280 to 290 nM | 250 to 260 nM | inactive |
| COCC(OC)C(=O)OC(CCC(C)C(CC1OC(=O)CC(O)CCCC(=O)CC(C)c2coc(n2)-c2coc(n2)-c2coc(n2)/C=C/CC(OC)C1C)OC)C(C)C(OC(C)=O)C(C)/C=C/N(C)C=O (stereo unspecified) | 290 nM | 260 to 330 nM | 280 to 340 nM | inactive |

Source: ChEMBL document CHEMBL4033606, “Ulapualides C-E Isolated from a Hawaiian Hexabranchus sanguineus Egg Mass” (J Nat Prod, 2017)
